Screening data as filed in PubChem BioAssay.
Shown are actives, neighbours in structure and some others; about 3.5% of the full set was active somewhere.
RGS4 pot = RGS4 potentiation or activation; HEK293 M3R/inducible RGS4, carbachol calcium flux Fluo4; hits give low values; B-score at 10 µM; 310,000 compounds, 0.92% hits;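 active means B-score of the integrated calcium signal more than 4 SD below the library mean, with starting fluorescence not abnormally high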;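 further: negative B-score means reduced calcium response which marks RGS4 activation or potentiation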
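System: HEK293 FlpIn-TREx cells, stable M3R, doxycycline-inducible RGS4. Timing: overnight RGS4 induction, 30 min dye load 37 °C, 20 min compound RT. Also added: carbachol, ECmax concentration. Measured by: Fluo4 fluorescence kinetic imaging of calcium. Evaluation: integrated calcium ratio converted to B score.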
MrgX1 allo act = allosterically activates human MrgX1 receptor signaling; MrgX1-HEK293, Fluo-4 calcium flux, FDSS; hits give high values; 310,000 compounds, 0.63% hits; B-score at 10 µM;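 active means plate-corrected calcium response at least 3 library SD above typical, normal starting fluorescence, not activating the receptor alone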;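 further: compound read alongside a low EC10 to EC30 dose of BAM8-22 agonist; peak minus trough fluorescence over baseline measured at the second addition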
Target sequence (Q96LB2 whole entry, looked up): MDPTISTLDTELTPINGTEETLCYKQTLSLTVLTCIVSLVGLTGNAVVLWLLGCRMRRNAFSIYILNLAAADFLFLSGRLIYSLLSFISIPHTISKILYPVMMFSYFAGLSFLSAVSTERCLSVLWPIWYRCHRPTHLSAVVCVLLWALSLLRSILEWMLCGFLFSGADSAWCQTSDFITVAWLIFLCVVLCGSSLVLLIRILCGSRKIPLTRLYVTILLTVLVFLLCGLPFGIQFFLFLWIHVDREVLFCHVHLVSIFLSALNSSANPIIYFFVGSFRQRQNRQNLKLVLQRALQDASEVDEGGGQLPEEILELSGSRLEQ
RGS4 inh = inhibitors of human RGS4 | P49798 | HEK293 M3R/RGS4 inducible, Fluo-4 calcium flux; hits give high values; triggered by carbachol at its EC20 | B-score at 10 µM | 310,000 compounds, 0.45% hits;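 active means B-score, a plate-corrected calcium signal, over three deviations above library mean, with baseline fluorescence within five deviations of library mean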;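 further: RGS4 expression induced by doxycycline in cells with stable M3 receptor; B-score is computed from the integrated fluorescence ratio over baseline after carbachol; higher B-score means a larger calcium signal and so more RGS4 inhibition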
Target sequence (P49798 whole entry, looked up): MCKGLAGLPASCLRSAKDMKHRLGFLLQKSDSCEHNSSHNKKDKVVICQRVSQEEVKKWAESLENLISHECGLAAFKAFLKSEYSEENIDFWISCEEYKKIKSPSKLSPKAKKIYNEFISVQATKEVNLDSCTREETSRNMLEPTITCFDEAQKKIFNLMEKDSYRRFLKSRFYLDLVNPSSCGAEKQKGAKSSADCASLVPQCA
MrgX1 agonist = activates human MrgX1 receptor signaling | Q96LB2 | MrgX1-HEK293 cells, Fluo-4 calcium fluorescence, agonist mode; hits give high values | B-score at 10 µM | 310,000 compounds, 0.44% hits;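 active means calcium response B-score plate-corrected fluorescence ratio at least 3 library SD, with starting fluorescence B-score inside 5 SD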
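Material: HEK293 cells stably expressing human MrgX1 receptor | Quantity: 15,000 cells per well | Times: Cells plated overnight, dye loaded 0.5 h 37 °C, 0.5 h room temperature | Measured by: Kinetic Fluo-4 NW fluorescence of intracellular calcium | Control set: Positive and negative controls per plate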
MrgX1 antag = human MrgX1 receptor antagonism, primary screen | Q96LB2 | MRGX1-HEK293 calcium flux, Fluo-4, BAM8-22 antagonism; hits give low values | B-score at 10 µM | 310,000 compounds, 1.3% hits | AID 588676;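 active means calcium-response B-score plate-corrected more than 3 library SD below zero, starting fluorescence within 5 deviations, no agonist response on first addition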;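 further: peak minus trough fluorescence over baseline after final BAM8-22 challenge near maximal dose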
MrgX1 antag conf = reconfirmed antagonist of human MrgX1 receptor signaling; shares compounds with MrgX1 antag; AID 602420; MrgX1-HEK293, BAM8-22 calcium flux, Fluo-4; hits give low values; remaining BAM8-22 calcium response % of control (hits give low values), % at 10 µM; 2,300 compounds, 19% hits;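 active means remaining agonist calcium response no higher than 100% minus 3 SD of agonist-only control wells, with starting fluorescence near control levels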;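 further: agonist BAM8-22 given at a near maximal EC90 to ECmax level; peak minus minimum fluorescence divided by baseline after agonist addition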
HEK293 Ca flux = activity in parental HEK293 cells lacking MrgX1. shares compounds with MrgX1 antag. Fluo-4 calcium fluorescence, FDSS. fluorescence ratio F(max-min)/F0 at 10 µM. 4,000 compounds, 2% hits. AID 624111;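 active means duplicate-averaged calcium fluorescence ratio at least three times the standard deviation of buffer wells, a nonspecific response in parental cells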
HEK293 Ca counter = activity in parental HEK293 cells without MrgX1. AID 624114. fluorescence ratio F(max-min)/F0 at 10 µM. shares compounds with MrgX1 antag. parental HEK293 calcium flux, Fluo-4 fluorescence ratio; hits give high values. 4,000 compounds, 0.4% hits;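 active means calcium fluorescence ratio, averaged over duplicates, at least 3 SD of the buffer-well ratio, meaning a nonspecific response in receptor-free cells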;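 further: untransfected parental HEK293 lacking MrgX1 used as counterscreen for MrgX1 allosteric activators; fluorescence change taken during the second addition on a kinetic imager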
HEK293 Ca cntr2 = MrgX1 activator counter-screen hit in parental HEK293 cells | shares compounds with MrgX1 antag | Fluo-4 calcium fluorescence (FDSS); hits give high values | fluorescence ratio F(max-min)/F0 at 10 µM | 4,000 compounds, 8.7% hits | AID 624115;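 active means calcium fluorescence ratio at least three times the spread of buffer wells, meaning a non-specific response in parental cells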
A number is an active result.

Results for CC(C)S(=O)(=O)c1ccc(C(=O)Nc2ccc(F)cc2F)cn1 ?
RGS4 pot: inactive; MrgX1 allo act: inactive; RGS4 inh: inactive; MrgX1 agonist: inactive; MrgX1 antag: -5.85; MrgX1 antag conf: inactive; HEK293 Ca flux: inactive; HEK293 Ca counter: inactive; HEK293 Ca cntr2: inactive

What do the screens show for `Cc1nnc(C)n1/N=C/c1cccnc1`?
RGS4 pot: inactive; MrgX1 allo act: inactive; RGS4 inh: inactive; MrgX1 agonist: inactive; MrgX1 antag: -7.1; MrgX1 antag conf: inactive; HEK293 Ca flux: inactive; HEK293 Ca counter: inactive; HEK293 Ca cntr2: inactive

Results for CCC1Sc2ccccc2N(CC(=O)NC2CC2)C1=O (stereo not given) ?
RGS4 pot: inactive; MrgX1 allo act: inactive; RGS4 inh: inactive; MrgX1 agonist: inactive; MrgX1 antag: -7; MrgX1 antag conf: inactive; HEK293 Ca flux: inactive; HEK293 Ca counter: inactive; HEK293 Ca cntr2: inactive

Results for CC1CCC(NC(=O)C2COc3ccccc3O2)CC1 (stereo not given) ?
RGS4 pot: inactive; MrgX1 allo act: inactive; RGS4 inh: inactive; MrgX1 agonist: inactive; MrgX1 antag: inactive

What do the screens show for `CCN(CC)C(=O)C(=O)N/N=C/c1ccc(C(=O)OC)cc1`?
RGS4 pot: inactive; MrgX1 allo act: inactive; RGS4 inh: inactive; MrgX1 agonist: inactive; MrgX1 antag: inactive

What do the screens show for `Cc1c(C(=O)N2CCN(Cc3ccc4c(c3)OCO4)CC2)sc2ncnc(N3CCN(c4ccccc4)CC3)c12`?
RGS4 pot: inactive; MrgX1 allo act: inactive; RGS4 inh: inactive; MrgX1 agonist: inactive; MrgX1 antag: -10.5; MrgX1 antag conf: 60.2%; HEK293 Ca flux: inactive; HEK293 Ca counter: inactive; HEK293 Ca cntr2: inactive

What do the screens show for `Cc1ccc(-c2c(C(=O)N/N=C/C3CC=CCC3)nnn2-c2nonc2N)cc1` (stereo not given)?
RGS4 pot: inactive; MrgX1 allo act: inactive; RGS4 inh: inactive; MrgX1 agonist: inactive; MrgX1 antag: inactive

How did Cc1ccccc1N(C(=O)c1snc(C(N)=O)c1N)C(C(=O)NC1CCCC1)c1ccco1 (stereo not given) do in these assays?
RGS4 pot: inactive; RGS4 inh: inactive

What do the screens show for `CCOCCn1c(CN2CCN(c3ccccc3)CC2)nc2c1c(=O)n(C)c(=O)n2C`?
RGS4 pot: inactive; MrgX1 allo act: inactive; RGS4 inh: inactive; MrgX1 agonist: inactive; MrgX1 antag: -7.4; MrgX1 antag conf: inactive; HEK293 Ca flux: inactive; HEK293 Ca counter: inactive; HEK293 Ca cntr2: inactive

Results for O=C(CCC(=O)Nc1cccnc1)Nc1cccnc1 ?
RGS4 pot: inactive; MrgX1 allo act: inactive; RGS4 inh: inactive; MrgX1 agonist: inactive; MrgX1 antag: -4.8; MrgX1 antag conf: inactive; HEK293 Ca flux: inactive; HEK293 Ca counter: inactive; HEK293 Ca cntr2: inactive

Results for CC(C)OC(=O)C1Cc2ccccc2CN1S(=O)(=O)c1cccs1 (stereo not given) ?
RGS4 pot: inactive; MrgX1 allo act: inactive; RGS4 inh: inactive; MrgX1 agonist: inactive; MrgX1 antag: inactive

Results for CN(C)CC(=O)N1c2ccccc2CCc2ccc(NC(=O)c3ccc(N)cc3)cc21 ?
RGS4 pot: inactive; MrgX1 allo act: inactive; RGS4 inh: inactive; MrgX1 agonist: inactive; MrgX1 antag: inactive

What do the screens show for `COc1ccc(OC)c(NC(=O)CCN2CC(C)OC(C)C2)c1` (stereo not given)?
RGS4 pot: inactive; MrgX1 allo act: inactive; RGS4 inh: inactive; MrgX1 agonist: inactive; MrgX1 antag: inactive

Results for Nn1cnc2c(c1=O)C1(CCCCC1)Cc1ccccc1-2 ?
RGS4 pot: inactive; MrgX1 allo act: inactive; RGS4 inh: inactive; MrgX1 agonist: inactive; MrgX1 antag: inactive

Results for CCCNC(=O)c1ccc2nc(-c3ccccc3)c(-c3ccccc3)nc2c1 ?
RGS4 pot: inactive; MrgX1 allo act: inactive; RGS4 inh: inactive; MrgX1 agonist: inactive; MrgX1 antag: -5.3; MrgX1 antag conf: inactive; HEK293 Ca flux: inactive; HEK293 Ca counter: inactive; HEK293 Ca cntr2: inactive

What do the screens show for `O=C(COc1ccc(S(=O)(=O)NC2CCCCC2)cc1)NC1CC1`?
RGS4 pot: inactive; MrgX1 allo act: inactive; RGS4 inh: inactive; MrgX1 agonist: inactive; MrgX1 antag: inactive

How did S=C(NCc1cccnc1)Nc1cc(Cl)cc(Cl)c1 do in these assays?
RGS4 pot: inactive; MrgX1 allo act: inactive; RGS4 inh: inactive; MrgX1 agonist: inactive; MrgX1 antag: -5.1; MrgX1 antag conf: 72%; HEK293 Ca flux: inactive; HEK293 Ca counter: inactive; HEK293 Ca cntr2: 58

How did Cc1ccc(NC(=O)Nc2ccc(F)c(Cl)c2)cc1 do in these assays?
RGS4 pot: inactive; MrgX1 allo act: inactive; RGS4 inh: inactive; MrgX1 agonist: inactive; MrgX1 antag: -6.8; MrgX1 antag conf: 62%; HEK293 Ca flux: inactive; HEK293 Ca counter: inactive; HEK293 Ca cntr2: inactive

How did COc1ccc(NC(=O)NCc2cccnc2)cc1 do in these assays?
RGS4 pot: inactive; MrgX1 allo act: inactive; RGS4 inh: inactive; MrgX1 agonist: inactive; MrgX1 antag: -7.56; MrgX1 antag conf: inactive; HEK293 Ca flux: inactive; HEK293 Ca counter: inactive; HEK293 Ca cntr2: inactive

How did Cc1cc2cc3c(cc2nc1SCc1ccccn1)OCCO3 do in these assays?
RGS4 pot: inactive; MrgX1 allo act: inactive; RGS4 inh: inactive; MrgX1 agonist: inactive; MrgX1 antag: -6.5; MrgX1 antag conf: inactive; HEK293 Ca flux: inactive; HEK293 Ca counter: inactive; HEK293 Ca cntr2: inactive

Results for Cc1ccc(S(=O)(=O)N2[C@@H](c3ccc(F)cc3)C(C(=O)O)=CC[C@H]2c2cccc(C)c2)cc1 ?
MrgX1 allo act: inactive; MrgX1 agonist: inactive; MrgX1 antag: inactive

What do the screens show for `COc1ccc(OCC(=O)N2N=C(C(F)F)CC2(O)C(F)F)cc1` (stereo not given)?
RGS4 pot: inactive; MrgX1 allo act: inactive; RGS4 inh: inactive; MrgX1 agonist: inactive; MrgX1 antag: inactive

How did COC(=O)c1ccccc1NC(=O)c1ccc2c(c1)OCCCO2 do in these assays?
RGS4 pot: inactive; MrgX1 allo act: inactive; RGS4 inh: inactive; MrgX1 agonist: inactive; MrgX1 antag: -10.3; MrgX1 antag conf: inactive; HEK293 Ca flux: inactive; HEK293 Ca counter: inactive; HEK293 Ca cntr2: inactive

Results for C/C(=N\NC(=O)c1cccc(S(=O)(=O)N2CCCC2)c1)c1ccc(OCC(=O)N(C)C)cc1 ?
RGS4 pot: inactive; MrgX1 allo act: inactive; RGS4 inh: inactive; MrgX1 agonist: inactive; MrgX1 antag: inactive
